The source made the active and inactive calls. The rule behind the calls is not given here.
Tests used:
[1] = tested on: Rattus norvegicus; experiment: Total plasma clearance was determined for the compound after iv dose of 4.74 mg/kg in rats; type: ADME, organism-based; set-up: dose 4.74 mg/kg, route intravenous; details: in vivo
[2] = tested on: Rattus norvegicus; experiment: Area under curve was determined for the compound after iv dose of 4.74 mg/kg in rats; type: ADME, organism-based; set-up: dose 4.74 mg/kg, route intravenous; details: in vivo
[3] = Half-life after iv dose of 4.74 mg/kg in rats; type: ADME, organism-based; set-up: dose 4.74 mg/kg, route intravenous; details: rat, in vivo
[4] = biological target: T1, GABA-A receptor; anion channel (Rattus norvegicus) (UniProt O09028+P15431+P18506+P18508+P19969+P20236+P23574+P23576+P28471+P28473+P30191+P62813+P63079+P63138+Q91ZM7+Q9ES14); experiment: (§1) Displacement of [3H]flunitrazepam from GABA-A benzodiazepine receptor of rat cortical membranes; type: cell membranes; set-up: concentration or dose not given beside the values; details: Membrane, concentration not given here
In short: (§2)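 Rat membranes incubated 60 min at 4 °C with [3H]flunitrazepam, 50 µg membrane protein and graded test drug in 200 µL containing NaCl, 10 mM Hepes/Tris pH 7.4 and 1 mM MgCl2; bound ligand separated by rapid filtration on GF/B; mean affinity, SE ≤10% of mean.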

[5] = biological target: GABA-A receptor; anion channel; experiment: as §1; type: cell membranes, Membrane; in short: as §2
[6] = biological target: T1, GABA-A receptor; anion channel (Rattus norvegicus); experiment: Shift in [35S]TBPS binding to GABA-A Benzodiazepine receptor of rat brain membrane
[7] = biological target: T2, GABA-A receptor; alpha-1/beta-2/gamma-2 (Homo sapiens) (UniProt P14867+P47870+P18507); experiment: (§3) In vitro GABA-mediated chloride current in A293 cells expressing GABA-A benzodiazepine receptor alpha-1-beta-2-gamma-2 subunits at 5 uM; type: functional, cell-based; details: HEK293
[8] = biological target: GABA A receptor alpha-3/beta-2/gamma-2 (Homo sapiens) (UniProt P47870+P18507+P34903); experiment: In vitro GABA-mediated chloride current in A293 cells expressing GABA-A benzodiazepine receptor alpha-3-beta-2-gamma-2 subunits at 5 uM; type: functional, cell-based; details: HEK293
[9] = organism: Mus musculus; experiment: Ability to antagonize the muscle relaxation effect in mice caused by a benzodiazepine full agonist, triazolam.; type: functional
In short: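 Muscle relaxation induced by triazolam; test compound and triazolam given separately, traction scored 30 min after dosing; ED50 for blocking the relaxant effect.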

[10] = tested on: Mus musculus; experiment: In vivo efficacy is evaluated by percent control of cerebellar GMP levels in (drug+stress) treated mice/mice under stress; type: functional; set-up: concentration or dose not given beside the values
In short: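 Male CF-1 mice given drug orally in vehicle 122 before electric footshock stress, controls given vehicle (1 mL/100 g); killed 30 min after treatment; cerebellum homogenized in 1% perchloric acid, iced 30 min, boiled 5 min, spun 17000g 20 min; supernatant cGMP by radioimmunoassay, expressed as % of stress control.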

[11] = tested on: Mus musculus; experiment: In vivo acute electroshock physical dependence activity in mice; Not active.; type: functional, organism-based
[12] = tested on: Rattus norvegicus; experiment: In vivo efficacy evaluated for ability to antagonize metrazole induced clonic convulsions in rat after ip injection; type: functional
[13] = tested on: Rattus norvegicus; experiment: Geller-cook activity was determined using wilcoxon signed rank test on non punished schedule at dose 0.3 mg/kg.; type: functional
In short: (§4)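 Geller–Cook conflict schedule with punished and nonpunished response rates recorded per treatment; 6 animals per dose, controls 12–17; each dose compared to its own control by Wilcoxon signed rank test, p < 0.05.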

[14] = tested on: Rattus norvegicus; experiment: Geller-cook activity was determined using wilcoxon signed rank test on non punished schedule at dose 1 mg/kg.; type: functional; in short: as §4
[15] = tested on: Rattus norvegicus; experiment: Geller-cook activity was determined using wilcoxon signed rank test on non punished schedule at dose 3 mg/kg.; type: functional; in short: as §4
[16] = tested on: Rattus norvegicus; experiment: Geller-cook activity was determined using wilcoxon signed rank test on punished schedule at dose 0.3 mg/kg.; type: functional; in short: as §4
[17] = tested on: Rattus norvegicus; experiment: Geller-cook activity was determined using wilcoxon signed rank test on punished schedule at dose 1 mg/kg.; type: functional; in short: as §4
[18] = tested on: Rattus norvegicus; experiment: Geller-cook activity was determined using wilcoxon signed rank test on punished schedule at dose 3 mg/kg.; type: functional; in short: as §4
[19] = tested on: Rattus norvegicus; experiment: Mean number of shocks in vogel''s punished licking assay in rats by 3 mg/kg Diazepam; type: functional
In short: (§5)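 Vogel punished licking test in rats; number of shocks accepted recorded per dose group (n 6–10); each dose compared with the 0 mg/kg group of the same experiment by Wilcoxon rank sum test.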

[20] = tested on: Rattus norvegicus; experiment: Mean number of shocks produced by the compound in rats at a dose of 0 mg/kg was determined by vogel's punished licking assay; type: functional; in short: as §5
[21] = tested on: Rattus norvegicus; experiment: Mean number of shocks produced by the compound in rats at a dose of 0.3 mg/kg was determined by vogel's punished licking assay; type: functional; in short: as §5
[22] = tested on: Rattus norvegicus; experiment: Mean number of shocks produced by the compound in rats at a dose of 1 mg/kg was determined by vogel's punished licking assay; type: functional; in short: as §5
[23] = tested on: Rattus norvegicus; experiment: Mean number of shocks produced by the compound in rats at a dose of 10 mg/kg was determined by vogel's punished licking assay; type: functional; in short: as §5
[24] = tested on: Rattus norvegicus; experiment: Mean number of shocks produced by the compound in rats at a dose of 3 mg/kg was determined by vogel's punished licking assay; type: functional; in short: as §5
[25] = biological target: T2, GABA-A receptor; alpha-1/beta-2/gamma-2 (Homo sapiens); experiment: as §3; type: functional, cell-based; details: HEK293; remark: listed apart in the source
[26] = biological target: T1, GABA-A receptor; anion channel (Rattus norvegicus); experiment: Inhibition of [35S]TBPS binding to GABA-A Benzodiazepine receptor of rat brain membranes; type: cell membranes; details: Membrane
[27] = tested on: Mus musculus; experiment: In vivo acute electroshock physical dependence activity in mice; Active; type: functional, organism-based
[28] = tested on: Rattus norvegicus; experiment: Mean number of shocks produced by CDPZ in rats at a dose of 12 mg/kg was determined by vogel's punished licking assay; type: functional; in short: as §5
[29] = biological target: T1, GABA-A receptor; anion channel (Rattus norvegicus); details: Membrane
[30] = Area under curve was determined for the compound after po dose of 5.46 mg/kg in rats; type: ADME, organism-based; set-up: dose 5.46 mg/kg, route oral; details: rat, in vivo
[31] = Maximum serum concentration after po dose of 5.46 mg/kg in rats; type: ADME, organism-based; set-up: dose 5.46 mg/kg, route oral; details: rat
[32] = Time at which Cmax was reached was determined for the compound after po dose of 5.46 mg/kg in rats; type: ADME, organism-based; set-up: dose 5.46 mg/kg, route oral; details: rat, in vivo
In short: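 Male Sprague–Dawley rats dosed orally with compound in a solution formulation, n = 3–4 per compound; serum drug concentrations measured over time, lower limit of quantitation 50 ng/mL. Tmax reported as the range of observed values across animals.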

[33] = Half-life after po dose of 5.46 mg/kg in rats; type: ADME, organism-based; set-up: dose 5.46 mg/kg, route oral; details: rat, in vivo

Compound | inhibition [4] | Ki [5] | Shift [6] | Change in Cl- current [7] | ED50 [9] | Control [10] | Acute electroshock activity [11] | ED50 [12] | Mean no. of shocks [20] | Mean no. of shocks [21] | Mean no. of shocks [22] | Mean no. of shocks [23] | Mean no. of shocks [24] | Change in Cl- current [25] | Shift [26] | also measured
C[C@@H]1CN(C(=O)N2Cc3c(C(=O)OC(C)(C)C)ncn3-c3ccc(Cl)cc32)C[C@H](C)N1C | 86% | 4.48 nM | -0.06 | -0.2 | 7 mg/kg | 36% | inactive | 14.8 mg/kg | 8.4 | 8 | 7 | 18 | 18 | 1 | – | Clp [1]: 45.2 mL/min/kg; AUC [2]: 3570 ng·h/mL; half-life [3]: 0.57 h; Change in Cl- current [8]: 1; Gellar cook activity [13]: 38; Gellar cook activity [14]: 56; Gellar cook activity [15]: 36; Gellar cook activity [16]: 22; Gellar cook activity [17]: 53; Gellar cook activity [18]: 65; Mean no. of shocks [19]: 13
CC(C)(C)OC(=O)c1ncn2c1CN(C(=O)N1CCN(C(C)(C)C)CC1)c1cc(Cl)ccc1-2 | 62% | 20.9 nM | – | 0.12 | > 30 mg/kg | – | – | 50 mg/kg | – | – | – | – | – | – | -0.03 | Acute electroshock activity [27]: Active
CC(C)N1[C@H](C)CN(C(=O)N2Cc3c(C(=O)OC(C)(C)C)ncn3-c3ccc(Cl)cc32)C[C@@H]1C | 85% | 5.16 nM | -0.97 | -0.32 | > 30 mg/kg | 52% | inactive | 35.3 mg/kg | 6.6 | 6.3 | 5.3 | <3.4 | 5 | 0.9 | – | Mean no. of shocks [28]: 26
CC(C)n1c(=O)c2c(-c3noc(C4CC4)n3)ncn2c2ccccc21 [PANADIPLON] | – | – | – | 0.04 | 1.7 mg/kg | 87% | inactive | 1.6 mg/kg | – | – | – | – | – | – | – | Shift [29]: 0.06
CC(C)(C)OC(=O)c1ncn2c1CN(C(=O)N1CCCC1)c1cc(Cl)ccc1-2.CCCC(=O)O | – | 2.56 nM | – | 0.38 | 14 mg/kg | 105% | inactive | 29.7 mg/kg | – | – | – | – | – | – | 0.53 | AUC [30]: 3680 ng·h/mL; Cmax [31]: 330 ng/mL; Tmax [32]: 1 h; half-life [33]: 7.6 h
